Hits are enriched below; roughly 8.7% of the tested compounds scored in any of these assays.
PostGolgi ctrl – yeast control strain growth, post-Golgi counter-screen; efflux-deficient yeast background strain, growth absorbance A615, 16 h; inhibition, % at 10 µM; 5% of 98,000 active; AID 738
Cav32 inh – inhibitors of human Cav3.2 T-type calcium channel; O95180; Cav3.2-expressing cells, Fluo-4 calcium fluorescence FDSS; stronger effect = lower value; B-score at 10 µM; 4% of 100,000 active;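 active = single-dose well whose peak fluorescence ratio is a statistical outlier from its plate by either plate-standardised score or position-corrected B-score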
Ecoli WT expand – blocks growth of wild type E. coli BW25113; growth inhibition, % at 100 µM; 0.15% of 98,000 active; OD600 absorbance; AID 710;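 active = growth inhibition above about 50% at one test dose, limit read from the data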;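 note: growth measured after 20 h incubation at 37 °C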
PostGolgi yeast – growth inhibition of a yeast mutant, post-Golgi transport screen | post-Golgi transport phenotypic cell assay | inhibition, % at 10 µM | 0.9% of 98,000 active | AID 739;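 note: yeast cells grown in 1536-well plates; yeast grown about 18 h at 30C before absorbance read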
tolC growth inh – E. coli tolC mutant growth inhibition; E. coli BW25113 tolC mutant growth, OD615; growth inhibition, % at 10 µM (by protocol); 2.2% of 65,000 active; AID 573;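 active = growth inhibition at or above a cutoff equal to the mean over every tested compound plus 3 SD, cut at about 60% in these data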;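 note: growth measured after 20 h incubation at 37 °C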
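Test system: E. coli BW25113 ΔtolC::kan bacteria | Medium: Kanamycin-containing LB broth (50 µg/mL) | Dosing: One dose of 10 µM final | Times: 20 h incubation with compound, 37 °C | Detection: Optical density read at 615 nm | Read-out basis: Percent growth inhibition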
Pyk2 oligo antag – antagonists of human Pyk2 oligomerization | 0.83% of 99,000 active | Q14289 | Q293 cells, Pyk2 FERM NanoBiT luminescence; stronger effect = lower value | z-score (the deposit names both 25 µM and 10 µM);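 active = Z-score of -3 or lower, scaled per plate to the spread of control and sample wells; inactive = z-score above -3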;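 note: negative z-score means lost luminescence so less FERM oligomerization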
Target sequence (Q14289 whole entry, looked up): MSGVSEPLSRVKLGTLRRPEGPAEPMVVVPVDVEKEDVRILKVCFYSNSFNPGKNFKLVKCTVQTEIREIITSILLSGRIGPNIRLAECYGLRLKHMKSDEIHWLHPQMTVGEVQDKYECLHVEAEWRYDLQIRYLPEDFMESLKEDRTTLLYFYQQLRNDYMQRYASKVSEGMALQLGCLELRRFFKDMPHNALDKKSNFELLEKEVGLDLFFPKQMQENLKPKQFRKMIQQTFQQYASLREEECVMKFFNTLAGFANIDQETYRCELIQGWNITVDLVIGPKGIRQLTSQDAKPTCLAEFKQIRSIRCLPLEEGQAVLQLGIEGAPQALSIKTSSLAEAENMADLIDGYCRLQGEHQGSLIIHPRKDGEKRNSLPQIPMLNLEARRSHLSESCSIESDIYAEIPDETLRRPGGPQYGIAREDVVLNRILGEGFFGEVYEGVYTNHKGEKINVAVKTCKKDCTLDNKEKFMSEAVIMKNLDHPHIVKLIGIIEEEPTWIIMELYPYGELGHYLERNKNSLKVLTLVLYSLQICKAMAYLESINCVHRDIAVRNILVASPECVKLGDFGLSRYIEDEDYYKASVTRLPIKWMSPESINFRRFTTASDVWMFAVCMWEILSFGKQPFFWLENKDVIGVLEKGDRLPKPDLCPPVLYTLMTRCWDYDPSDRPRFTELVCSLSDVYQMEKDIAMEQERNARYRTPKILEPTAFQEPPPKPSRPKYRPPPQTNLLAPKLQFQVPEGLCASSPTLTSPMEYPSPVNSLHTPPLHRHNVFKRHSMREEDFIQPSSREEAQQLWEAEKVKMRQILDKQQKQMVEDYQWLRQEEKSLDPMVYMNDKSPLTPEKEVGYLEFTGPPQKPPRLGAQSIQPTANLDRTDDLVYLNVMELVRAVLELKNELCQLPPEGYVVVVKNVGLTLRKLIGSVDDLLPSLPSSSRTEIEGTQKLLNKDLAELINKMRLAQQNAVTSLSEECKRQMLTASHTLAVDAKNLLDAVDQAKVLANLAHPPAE
Large screens that a line does not name were inactive. Cut-off read from the data, not from the text of the source, unless noted: active = inhibition above about 30%; inactive = the rest.

O=C(Nc1c(F)c(F)c(F)c(F)c1F)NC1CCCCC1	none
COc1ccc(Nc2ncc(C(=O)N3CCN(Cc4ccccc4)CC3)c3ccccc23)cc1	Pyk2 oligo antag -3.5 (no result: tolC growth inh)
Cc1n[nH]c(C)c1Cc1ccc(C(=O)O)cc1	none
CCOC(=O)Cc1cnc(NC(=O)Cn2nnc(-c3ccc(OCC)cc3)n2)s1	Cav32 inh -7.2
Cc1c(NC(=O)Nc2cccc(Cl)c2)c(=O)n(-c2ccccc2)n1C	PostGolgi ctrl 37
O=C(Nc1nc2ccccc2s1)C1CC(=O)N(c2ccc(Br)cc2)C1 (stereo not drawn)	PostGolgi ctrl 46.2 (no result: tolC growth inh)
Cc1nc2sc(C(c3ccccc3)N3CCN(C)CC3)c(O)n2n1 (stereo not drawn)	none (no result: PostGolgi ctrl, Ecoli WT expand, PostGolgi yeast, Pyk2 oligo antag)
Cc1ccc(-c2ccc(=O)n(CC(=O)N3CCN(c4cc(Cl)ccc4C)CC3)n2)cc1	PostGolgi ctrl 47 (no result: tolC growth inh)
O=C(COC(=O)c1ccccc1Nc1ccccc1)NCc1ccco1	PostGolgi ctrl 31.6
Cc1coc(C)c1C(=O)CC1(O)C(=O)N(Cc2ccccc2)c2ccccc21 (stereo not drawn)	Cav32 inh -4.61
CC1=NN(c2ccc(F)cc2)C(=O)C1C(c1cccc(O)c1)c1c(C)[nH]n(-c2ccc(F)cc2)c1=O (stereo not drawn)	PostGolgi ctrl 35 (no result: tolC growth inh)
COC(=O)CNC(=O)CN1C(=O)N(c2ccccc2)C(N(O)C(=O)Nc2ccccc2)C1(C)C (stereo not drawn)	none (no result: tolC growth inh)
N#C/C(=C\c1cn[nH]c1-c1ccc(Cl)cc1)C(=O)NCc1ccccc1	none (no result: Cav32 inh, tolC growth inh)
O=C(CCCN1C(=O)c2ccccc2C1=O)NC1CCCCCC1	none (no result: tolC growth inh)
CC1Cc2ccccc2N1C(=O)CSc1nnc(-c2ccccc2)c(-c2ccccc2)n1 (stereo not drawn)	none (no result: tolC growth inh)
COC(=O)C1=C(N)Oc2cc(C)n(C)c(=O)c2C1c1ccc(Cl)c(Cl)c1 (stereo not drawn)	PostGolgi ctrl 46
Cc1ccc(C(=O)CC2(O)C(=O)N(Cc3ccccc3Cl)c3ccccc32)o1 (stereo not drawn)	Cav32 inh -5.62
COc1cccc(-c2cnc(NCc3cc(Cl)ccc3O)n2C)c1	PostGolgi ctrl 71.0, Cav32 inh -4.28
CNc1cc(CSC)nc(SCc2ccc(Cl)c(Cl)c2)n1	PostGolgi ctrl 35 (no result: tolC growth inh)
CC(=O)Oc1ccc(CCC(C)OC(C)=O)cc1 (stereo not drawn)	none
FC(F)(F)c1cc(C(F)(F)F)c2ccc(Oc3ccccc3)nc2n1	Cav32 inh -4.7 (no result: tolC growth inh)
O=C(Nc1ccc(Cl)cn1)c1ccc2ccccc2n1	none (no result: tolC growth inh)
COc1ccccc1CC1(C)NC(=O)N(CC(=O)N2CC(C)OC(C)C2)C1=O (stereo not drawn)	none
O=C(CSc1nnc2c3ccccc3c3ccccc3c2n1)Nc1ccccc1F	none (no result: Cav32 inh, tolC growth inh)
N#Cc1c(NC(NC(=O)c2ccco2)C(=O)c2ccccc2)sc2c1CCCC2 (stereo not drawn)	PostGolgi ctrl 81.2, PostGolgi yeast 40.6, tolC growth inh 65.5
Cc1ccccc1OCC(O)Cn1c2ccccc2c2ccccc21 (stereo not drawn)	PostGolgi ctrl 38.5 (no result: tolC growth inh)
CSc1nc2ncc3c(n2n1)CC1c2ccccc2CCN1C3=O (stereo not drawn)	PostGolgi ctrl 32 (no result: tolC growth inh)
CS(=O)(=O)N(CC(=O)N1CCN(c2ccccc2)CC1)c1ccc(Cl)c(C(F)(F)F)c1	Cav32 inh -5.3 (no result: tolC growth inh)
COc1ccc(C2NC(=O)NC(O)(C(F)(F)F)C2C(=O)c2ccc(C)cc2)cc1 (stereo not drawn)	none
CC(C)C[C@H](NC(=O)Nc1ccccc1F)C(=O)O	none (no result: tolC growth inh)
COc1cccc(NC(=O)Cn2cnc3sc(C)c(S(=O)(=O)N4CCCCC4)c3c2=O)c1	none (no result: tolC growth inh)
COc1ccc(-n2c(Cc3ccccc3)nnc2SCC(=O)N2CCCc3ccccc32)cc1	Cav32 inh -8.5 (no result: PostGolgi ctrl, Ecoli WT expand, PostGolgi yeast, tolC growth inh)
O=C(Nc1ccc2c(c1)OCO2)OCc1ccccc1	none
CC(C)C(=O)NC(c1ccccc1Cl)c1c(O)ccc2ccccc12 (stereo not drawn)	Pyk2 oligo antag -3.8 (no result: tolC growth inh)
O=C(Nc1cc(C(F)(F)F)ccc1-n1cncn1)c1ccc(Cl)cc1	none (no result: tolC growth inh)
Cc1ccnc(NCn2nnc3ccccc32)c1	none (no result: tolC growth inh)
CCC(C)N1CC(C(=O)NC2CCCCC2)CC1=O (stereo not drawn)	PostGolgi ctrl 33
CCN(CC)CCCN1C(=O)C(O)=C(C(=O)c2ccco2)C1c1ccc(OC(C)C)cc1 (stereo not drawn)	PostGolgi ctrl 43.0
COc1cc(C(=O)N2CCN(S(=O)(=O)c3ccc(F)cc3)CC2)cc(OC)c1OC	none (no result: tolC growth inh)
Cc1ccc(Cn2ncc3c(N4CCN(Cc5ccc(Cl)cc5)CC4)ncnc32)cc1	none (no result: Cav32 inh)
CNc1oc(-c2ccc(Cl)cc2)nc1P(=O)(c1ccccc1)c1ccccc1	PostGolgi ctrl 32.1 (no result: tolC growth inh)
CCOc1ccc(C2/C(=C(/O)c3ccc(Cl)cc3)C(=O)C(=O)N2CCCN(C)C)cc1OC (stereo not drawn)	none (no result: PostGolgi ctrl, Cav32 inh, Ecoli WT expand, PostGolgi yeast, Pyk2 oligo antag)
Cc1onc(-c2ccccc2)c1C(=O)Nc1sc2c(c1C(N)=O)CCC2	PostGolgi ctrl 36.5
COc1ccc(CNc2nc(NCc3ccc(OC)cc3)n(C(=O)c3ccccc3[N+](=O)[O-])n2)cc1	none (no result: tolC growth inh)
O=C(CS(=O)(=O)c1ccccc1)Nc1nc(-c2ccccc2)cs1	PostGolgi ctrl 41.1, Cav32 inh -4.92, tolC growth inh 100.0
Cc1occc1-c1nnc(SCC(=O)NCc2cccs2)n1-c1ccc(F)cc1	none
Fc1ccc(-c2noc(C3CCN(Cc4cccnc4)CC3)n2)cc1	PostGolgi ctrl 35, PostGolgi yeast 84
Oc1ccccc1-c1nc(NCC2CCCO2)c2ccccc2n1 (stereo not drawn)	PostGolgi ctrl 55.9, tolC growth inh 66.0
O=C1c2ccccc2C(=O)N1CCCCCc1nc(-c2ccccc2)no1	PostGolgi ctrl 49
CC12CC(c3ccccc3O1)N(C(=O)c1ccco1)C(=S)N2c1ccccc1 (stereo not drawn)	none (no result: tolC growth inh)
CC(=O)Nc1nonc1-c1nc2ccccc2n1CCC(C)C	none (no result: Cav32 inh)
O=C(CCC1CCCC1)c1c(O)c2ccccc2oc1=O	Cav32 inh -8, tolC growth inh 97 (no result: Pyk2 oligo antag)
CCCN(CCC)S(=O)(=O)c1ccc(C(=O)Nc2nnc(-c3cc(OC)cc(OC)c3)o2)cc1	tolC growth inh 98 (no result: Cav32 inh)
CCCc1nc2sc3ccccc3c(=O)c2c(=O)n1Cc1ccco1	tolC growth inh 70 (no result: Cav32 inh)
CCC(C)C(NS(=O)(=O)c1ccc(C)cc1)C(=O)NCCN1CCOCC1 (stereo not drawn)	none (no result: PostGolgi ctrl, Cav32 inh, Ecoli WT expand, PostGolgi yeast, Pyk2 oligo antag)
CC1CCN(C(=O)CN(c2ccc(Cl)c(C(F)(F)F)c2)S(C)(=O)=O)CC1	none (no result: tolC growth inh)
CC1CCN(c2nc3c(c(=O)[nH]c(=O)n3C)n2CCSc2nc3ccccc3o2)CC1	none (no result: Pyk2 oligo antag)
O=C(Cc1cccs1)NCCn1ccc2ccccc21	PostGolgi ctrl 36 (no result: Pyk2 oligo antag)
COc1ccc(CNc2nc3c(c(C(F)(F)F)n2)CCCCC3)cc1	PostGolgi ctrl 39 (no result: Pyk2 oligo antag)
O=C(Nc1nc2ccccc2s1)C1CC(=O)N(c2ccccc2)C1 (stereo not drawn)	Cav32 inh -5.13 (no result: tolC growth inh)
COc1ccc(CN(C(=O)Cc2cccs2)C(C(=O)NC2CCCC2)c2ccncc2)cc1 (stereo not drawn)	PostGolgi yeast 38 (no result: tolC growth inh)
CS(=O)(=O)N(CC(=O)N1CCN(c2ccccc2)CC1)c1cc(C(F)(F)F)ccc1Cl	Cav32 inh -4.3

Assay outcomes deposited in PubChem by several laboratories.
